In ChEMBL document CHEMBL3352276, “Design, synthesis and in vitro antitumor activity of novel N-substituted-4-phenyl/benzylphthalazin-1-ones” (Eur J Med Chem, 2015):
pIC50: −log10 of the molar value. Activity calls are given as the source filed them. No cut-off for these calls is given here.

Tests used:
[1] = system: HepG2; experiment: Antiproliferative activity against human HepG2 cells after 72 hrs by SRB assay; format: functional, cell-based; settings: HepG2, 72 h
[2] = system: HT-29; experiment: Antiproliferative activity against human HT-29 cells after 72 hrs by SRB assay; format: functional, cell-based; settings: HT-29, 72 h
In short: (§1)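 SRB assay. HT-29 grown in DMEM; HepG2 and MCF-7 grown in RPMI-1640, all with 10% heat-inactivated FBS at 37 °C under 5% CO2. Cells seeded at 1000–2000/well, left 24 h, then exposed to a range of concentrations for 72 h. Fixed with 10% TCA for 1 h at 4 °C, stained with 0.4% SRB, OD read at 564 nm. IC50 taken from a Boltzmann sigmoidal nonlinear fit. Mean ± S.D. of three separate experiments.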

[3] = system: MCF7; experiment: Antiproliferative activity against human MCF7 cells after 72 hrs by SRB assay; format: functional, cell-based; settings: MCF7, 72 h; in short: as §1
[4] = system: HT-29; experiment: Ratio of doxorubicin IC50 to compound IC50 for human HT-29 cells; format: functional
[5] = system: HepG2; experiment: Cell cycle arrest in human HepG2 cells assessed as accumulation at preG1 phase at IC50 for 24 hrs by propidium iodide staining-based FACS analysis relative to untreated control; format: functional
In short: (§2)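 HepG2 cells exposed 24 h at each compound's preset concentration. Then washed in ice-cold PBS, fixed in ice-cold 70% ethanol, treated with 0.1 mg/ml RNase and stained with PI. DNA content read by flow cytometry, and phase distribution compared with untreated control. Triplicate experiments.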

[6] = system: HepG2; experiment: Cell cycle arrest in human HepG2 cells assessed as reduction in G0/G1 phase at IC50 for 24 hrs by propidium iodide staining-based FACS analysis relative to untreated control; format: functional; in short: as §2
[7] = system: HepG2; experiment: Cell cycle arrest in human HepG2 cells assessed as reduction in S phase at IC50 for 24 hrs by propidium iodide staining-based FACS analysis relative to untreated control; format: functional; in short: as §2
[8] = system: HepG2; experiment: Induction of apoptosis in human HepG2 cells assessed as apoptotic cells after 24 hrs by annexin-V/FITC-propidium iodide staining-based FACS analysis relative to untreated control; format: functional
In short: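 HepG2 cells treated for 24 h, harvested and washed in PBS. 10^5 cells stained with annexin V-FITC and PI from a detection kit. Flow cytometry used unstained cells for voltage and compensation. Early plus late apoptotic quadrants (LR+UR) compared with control. Triplicate experiments.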

[9] = system: HepG2; experiment: Induction of apoptosis in human HepG2 cells assessed as down regulation of Bcl2 expression at IC50 by sandwich ELISA relative to untreated control; format: functional
[10] = system: HepG2; experiment: Induction of apoptosis in human HepG2 cells assessed as upregulation of Bax expression at IC50 by sandwich ELISA relative to untreated control; format: functional
[11] = system: HepG2; experiment: Induction of apoptosis in human HepG2 cells assessed as increase in caspase-3 expression at IC50 by sandwich ELISA relative to untreated control; format: functional
[12] = system: HT-29; experiment: Induction of apoptosis in human HT-29 cells assessed as increase in caspase-3 expression at IC50 by sandwich ELISA relative to untreated control; format: functional
[13] = system: HepG2; experiment: Cell cycle arrest in human HepG2 cells assessed as increase in S phase at IC50 for 24 hrs by propidium iodide staining-based FACS analysis relative to untreated control
[14] = system: HepG2; experiment: Ratio of doxorubicin IC50 to compound IC50 for human HepG2 cells; format: functional
In short: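 SRB growth assay: HepG2 in RPMI-1640 + 10% heat-inactivated FBS, seeded 1000–2000 cells/well, dosed after 24 h with graded concentrations alongside doxorubicin for 72 h; TCA-fixed, SRB-stained, OD 564 nm. IC50 fitted as Boltzmann sigmoidal curve vs untreated controls, three separate experiments; ratio = doxorubicin IC50 / compound IC50 from the same assay.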

pIC50 [1]	pIC50 [2]	pIC50 [3]	Compound	also measured
4.99	5.40	4.48	O=C(Cn1nc(-c2ccccc2)c2ccccc2c1=O)Nc1ccc(Cl)cc1	Ratio IC50 [4]: 1.9
5.46	4.39	4.24	O=C(Cn1nc(-c2ccccc2)c2ccccc2c1=O)Nc1cccc(C(F)(F)F)c1	Activity [5]: inactive; Activity [6]: inactive; Activity [7]: inactive; Ratio [8]: 2.1; Activity [9]: 9.6%; Activity [10]: 44%; Ratio [11]: 2.5
4.48	4.05	4.52	O=C(Cn1nc(-c2ccccc2)c2ccccc2c1=O)Nc1ccccc1Cl	–
4.97	4.33	4.46	O=C(Cn1nc(-c2ccccc2)c2ccccc2c1=O)Nc1ccc(F)cc1	–
4.16	< 4.00	4.21	COc1ccc(NC(=O)Cn2nc(Cc3ccccc3)c3ccccc3c2=O)cc1	–
5.46	5.11	–	COc1cccc2c1C(=O)c1c(O)c3c(c(O)c1C2=O)C[C@@](O)(C(=O)CO)C[C@@H]3O[C@H]1C[C@H](N)[C@H](O)[C@H](C)O1 [DOXORUBICIN]	–
4.57	4.01	4.52	O=C(Cn1nc(Cc2ccccc2)c2ccccc2c1=O)Nc1ccc(F)cc1	–
4.18	4.02	4.44	O=C(Cn1nc(Cc2ccccc2)c2ccccc2c1=O)Nc1ccccc1	–
5.48	5.52	4.13	O=C(Cn1nc(-c2ccccc2)c2ccccc2c1=O)Nc1cccc(Cl)c1	Ratio IC50 [4]: 2.5; Activity [5]: inactive; Activity [6]: inactive; Activity [7]: inactive; Ratio [8]: 2.4; Activity [9]: 22%; Activity [10]: 43.5%; Ratio [11]: 3; Ratio [12]: 5.6
< 4.00	5.53	4.89	O=C(Cn1nc(Cc2ccccc2)c2ccccc2c1=O)Nc1ccc(Cl)cc1	Ratio IC50 [4]: 2.6
< 4.00	< 4.00	4.11	COc1ccc(NC(=O)Cn2nc(-c3ccccc3)c3ccccc3c2=O)cc1	–
4.87	4.00	4.37	O=C(Cn1nc(-c2ccccc2)c2ccccc2c1=O)Nc1ccccc1	–
5.45	4.21	5.41	O=C(Cn1nc(Cc2ccccc2)c2ccccc2c1=O)Nc1cccc(C(F)(F)F)c1	Ratio [5]: 9.4; Activity [6]: 32.3%; Ratio [8]: 2.7; Activity [9]: 22%; Activity [10]: 39.9%; Ratio [11]: 2.8; Activity [13]: 27.7%
4.85	5.43	4.97	O=C(Cn1nc(Cc2ccccc2)c2ccccc2c1=O)Nc1cccc(Cl)c1	Ratio IC50 [4]: 2
5.92	4.37	4.05	O=C(Cn1nc(Cc2ccccc2)c2ccccc2c1=O)Nc1ccccc1Cl	Ratio IC50 [14]: 2.9; Ratio [5]: 28; Ratio [6]: 2; Ratio [7]: 1.9; Ratio [8]: 9.5; Activity [9]: 34%; Activity [10]: 80.2%; Ratio [11]: 4
